Source: ChEMBL document CHEMBL4513216, “Probing the Open Global Health Chemical Diversity Library for Multistage-Active Starting Points for Next-Generation Antimalarials” (ACS Infect Dis, 2020)

Assay: Toxicity liver stage against HepG2, at 10uM
Assay type: cell-based
Design: test concentration 10 uM, cell line HepG2-A16-CD81EGFP
Conditions: human, HepG2-A16-CD81EGFP cells; read-out: INHIBITION
Summary of the method: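 Uninfected HepG2-A16-CD81EGFP cells, 3 × 10^3 per well, 1536-well, plated on prespotted compound at 10 μM final, parasite-free screening media added to match infected plates; puromycin 10 μM positive, DMSO 0.5% negative; run in parallel with 48 h PbLuc assay at 37 °C, 5% CO2; viability by CellTiter-Glo luminescence, normalized to controls.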

| SMILES | cytotoxicity at 10 µM |
| --- | --- |
| Cn1ccnc1CCNS(=O)(=O)c1cccnc1 | 10.7% |
| CC(C)(C)c1cn(C[C@H]2CC3CCN2C[C@@H]3C(=O)NC2CC2)nn1 (stereo not given in full) | 9.46% |
| CC(=O)N1N=C(c2ccccc2)OC1C(=O)N(C)CCc1ccccc1 (stereo not given) | 3.54% |
| OC[C@@H]1[C@@H](c2ccccc2)CN2CCN(c3ccccn3)C[C@H]12 | -0.53% |
| COc1ccc2nnc(CCCC(=O)Nc3nc4c(s3)CCC4)n2n1 | -5.01% |
| O=C1CSC(C(F)(F)F)c2c(O)nn(C3CCCCC3)c2N1 (stereo not given) | -45.7% |
| CC1CCN(C(=O)CSc2nc3c(cnn3CCO)c(=O)[nH]2)CC1 | 7.98% |
| Cc1ccnc(OCC(=O)N2CCCC2)n1 | -10.2% |
| COc1ccc(F)cc1S(=O)(=O)N1CCC(Oc2ccc(Cl)cn2)CC1 | 8.05% |
| CN(CC1CC1)c1ccc2ccc(C(=O)NCCc3ccccc3)cn12 | -1.83% |
| CN(C)C(=O)N1CC2(CCN(S(=O)(=O)C3CC3)CC2)c2ccccc21 | -110% |
| COCc1cncc2c1CCN(C(=O)c1ccsc1)C2 | 2.43% |
| Cc1nocc1C(=O)N1CCCC2(CCN(c3cnn(C)c3)C2=O)C1 (stereo not given) | 2.43% |
| COCCn1ccc2c(cnc3nc(SC)nn32)c1=O | -17.4% |
| O=C(NC1CCCC1)N1CCCCC1c1nc(C2CC2)no1 (stereo not given) | -9.52% |
| Cc1nn(C)c2cnn(Cc3ccc(C(=O)NCC4CC4)o3)c12 | 6.06% |
| Cc1nc(NCCc2ccccc2)cc(C(=O)N2CCOCC2)n1 | -3.01% |
| CCn1ccc(C(=O)NCCCN2CCOCC2)n1 | -7.9% |
| Cc1ccccc1S(=O)(=O)N(C)[C@@H]1CC[C@@H](n2ccnc2C)[C@@H]1O | -1.07% |
| O=S(=O)(c1cn[nH]c1)N1CCC(O)(CN2CCOCC2)C1 (stereo not given) | 2.5% |
| O=C(c1ccncc1)N1CCCC(C2=Nc3ccccc3S(=O)(=O)N2)C1 (stereo not given) | 4.26% |
| COCC(=O)N1CCOC(c2cccc(-c3cncnc3)n2)C1 (stereo not given) | 0.109% |

| SMILES | cytotoxicity at 10 µM |
| --- | --- |
| Cc1ccccc1-c1cncc(C2CCN(CCO)CC2)n1 | -1.61% |
| CC(=O)N1CCCCC1c1nc2c(c(NC3CCCC3)n1)CN(C)CC2 (stereo not given) | -13% |
| CN(CCC(=O)N1CCCC(Cc2cccnc2)C1)Cc1cccnc1 (stereo not given) | -9.41% |
| CC(=O)N1CCCCC1c1nc(N)ncc1-c1ccccc1 (stereo not given) | -0.233% |
| O=C(NCCCn1ccnc1)C1COCC(=O)N1Cc1ccccc1 (stereo not given) | 12.3% |
| Cc1ccc(C2CN(CCS(C)(=O)=O)CCO2)c(C)c1 (stereo not given) | 3.03% |
| CCOCCC(=O)NCCNc1nccc(C(F)(F)F)n1 | 2.88% |
| c1csc(N2CCN(c3ncnc4sccc34)CC2)n1 | 34.6% |
| COc1cc(CNc2cc(-c3ccoc3C)nn2CCO)ccc1F | -14.6% |
| C[S+]([O-])c1ccc(CNc2ccc(F)cc2OC(F)F)cc1 (stereo not given) | 0.752% |
| CC(C)CN(C(=O)Nc1cccc(C(=O)N(C)C)c1)C1CC1 | -15.2% |
| NS(=O)(=O)N1CCc2ccc(NC(=O)CCc3ccncc3)cc21 | 2.68% |
| O=C(c1ccc(-n2ccnc2)nn1)N1CCCCC1Cn1cccn1 (stereo not given) | -4.49% |
| COc1ccc(CN2CCN(CCn3ccnc3)CC2)cc1F | -8.88% |
| Cc1c(C(=O)N(C)CC(C)O)sc2nc(C(F)(F)F)ccc12 (stereo not given) | -0.943% |
| CC(C)c1noc(CN(C)C(c2ccc(F)cc2)c2cccnc2)n1 (stereo not given) | 5.66% |
| CC(=O)N(C)c1nc(CN2CCN(c3nccs3)CC2)cs1 | -12.5% |
| O=C(Nc1cc(CSCCO)ccn1)c1ccc(Cl)o1 | -7.76% |
| CCN(C(=O)C1Cc2cc(Cl)ccc2O1)C1CC1 (stereo not given) | 10.1% |
| CN(C)S(=O)(=O)c1ccc(CN2CCC(c3ccccc3)C2)o1 (stereo not given) | 17.5% |
| CCCc1nc(C(C)(C)NC(=O)c2ccnn2C)no1 | -10.5% |
| Cc1ccc(CNCCOc2ccc(S(C)(=O)=O)cc2)cc1 | -9.12% |

| SMILES | cytotoxicity at 10 µM |
| --- | --- |
| Cn1nnc2cc(C(=O)N3CCCC3Cc3ccccc3)ccc21 (stereo not given) | -14.7% |
| Cn1ccnc1CN1CCc2c(COCC3CC3)nn(C)c2C1 | 8.68% |
| Cc1ccc2c(c1)C(N1CCOCC1)CC21CCNCC1 (stereo not given) | -116% |
| CN1CCC(CO[C@H]2CN(C(=O)c3cccn3C)[C@@H]3COC[C@H]23)CC1 | -109% |
| O=C(c1cscn1)N1CCc2ncc(Cn3cncn3)n2CC1 | -68.9% |
| O=C(c1ccnnc1)N1CCc2ncnc(C3CCOC3)c2CC1 (stereo not given) | -77.5% |
| Cc1cccc(COC[C@]23COC[C@H]2CN(c2ncccn2)C3)n1 | -76.2% |
| CN(C)CC(=O)Nc1ccc(C(=O)N(C)CCc2cn[nH]c2)cc1 | 2.2% |
| CC(C)CN(Cc1ccccn1)Cc1ccccc1C(=O)O | 2.51% |
| Nc1cc(C(=O)N2CCC(Oc3cccc(C(F)(F)F)c3)CC2)ccn1 | -7.03% |
| CCS(=O)(=O)c1ncc(CN2CCN(C)CC2)n1CCc1ccccc1 | 2.44% |
| Cc1nn(C)cc1C(=O)N1CCCn2nc(CN3CC[C@H](F)C3)cc2C1 | -7.88% |
| CCC1CN(C(=O)c2cc(C(C)=O)c(C)[nH]c2=O)CCN1C(C)C (stereo not given) | 6.03% |
| CCn1ccnc1CN(C)Cc1nc(Cc2cccc(F)c2)no1 | -4.44% |
| Cc1nc(CN2C[C@@H](NS(=O)(=O)N(C)C)[C@H](C(C)C)C2)cs1 | -6.04% |
| COCc1ncc(CN2CCN(C)C(=O)C2C)cn1 (stereo not given) | 1.31% |
| c1cncc(OCCCNC2COc3ccccc3C2)c1 (stereo not given) | -7.84% |
| c1cc(CN2CCC(CCn3cccn3)CC2)cc(Cn2cccn2)c1 | -1.58% |
| CN(CCN1CCCCC1=O)Cc1cc2cc3c(cc2[nH]c1=O)OCO3 | -6.21% |
| O=C(c1cccnc1)C1CCCN(c2nnc(C3CC3)o2)C1 (stereo not given) | 6.59% |
| Cc1cc(C)nc(CCNc2nccc(CCC(F)(F)F)n2)n1 | -114% |
| CC(Nc1ncnc2sccc12)c1cnn(C)c1 (stereo not given) | -2.63% |

| SMILES | cytotoxicity at 10 µM |
| --- | --- |
| Cc1nsc(NC(=O)NC2(CN3CCOCC3)CCCC2)n1 | 3.89% |
| CC1CCC(NCCCN2CCOCC2)CC1 (stereo not given) | -6.58% |
| CN1CCN(C(=O)c2cn3ccsc3n2)[C@H]2CS(=O)(=O)C[C@H]21 | -1.27% |
| Cc1nc(N)ncc1C(=O)N1CCCC(CCc2ccc(F)c(F)c2)C1 (stereo not given) | -4.51% |
| COCCNC(=O)c1cnc(C)nc1C | 24.5% |
| Cn1cc(CN(CC2(O)CNCCOC2)C2CCCCC2)cn1 (stereo not given) | 3.09% |
| CC(Cn1ccnc1)NC1CCN(Cc2cccc(O)c2)CC1 (stereo not given) | -4.21% |
| Cc1cc(C(F)(F)F)nc(CNC(=O)CCC2CCCCN2C)n1 (stereo not given) | -59% |
| CC(C)n1cnnc1CN(C)C(=O)c1cnn2ccccc12 | 1.31% |
| COCc1ncc(CN(CCN(C)C)Cc2ccc(C)s2)cn1 | -57.1% |
| CCOC(=O)N1CCN(C(=O)c2ccc3ccn(C)c3c2)CC1 | -6.57% |
| CN1CCN(C[C@@H]2CN(C(=O)c3ccccc3C#N)C[C@@H]2CO)CC1 | -24.7% |
| CCN(CC)C(=O)c1c(Cl)cnn1CC | -12.3% |
| Cc1cccc(CN2CCC(N(C)Cc3nnc(C4CC4)n3C)C2)c1 (stereo not given) | -6.04% |
| CN(C)c1cc(C(=O)N2CCCN(c3cccnn3)CC2)ccn1 | -8.19% |
| Cc1cc(OCC(=O)NS(=O)(=O)c2cccnc2)ccc1Cl | 0.544% |
| Cc1ccc(-c2noc(CN3CCc4cncnc4C3)n2)cc1 | 1.04% |
| COc1cc(Cl)ccc1C(=O)N1CCCC(c2cc(C)[nH]n2)C1 (stereo not given) | 72.5% |
| CC(C)c1nccn1C1CCCN(C(=O)c2cnc[nH]2)C1 (stereo not given) | -0.808% |
| Nc1nc(CN2CCOC(Cn3cncn3)C2)nc2ccccc12 (stereo not given) | -0.734% |
| c1ccc(OCCCNCCn2cccn2)cc1 | -5.46% |
| O=C(NCCNc1cnccn1)C1CCN(C(=O)N2CCCC2)CC1 | -0.577% |

| SMILES | cytotoxicity at 10 µM |
| --- | --- |
| CC(C(=O)N1CCN(c2cnccn2)CC1)n1cncn1 (stereo not given) | 8.37% |
| CC(NC(=O)CN(C)S(C)(=O)=O)c1nnc2n1CCCCC2 (stereo not given) | -10.2% |
| CCc1nc(C2CCCN(C(=O)c3ccc4c(c3)nnn4C)C2)no1 (stereo not given) | -3.3% |
| COCCc1noc(CNCC2CCCN2c2cccnn2)n1 (stereo not given) | 4.33% |
| Cn1cnnc1C1CCCN(C(=O)NCCOc2ccccc2)C1 (stereo not given) | 7.48% |
| Cc1ccc(CN(Cc2[nH]cnc2C)C2CC(C)(C)NC(C)(C)C2)o1 | -3.3% |
| COc1ccc(CC(=O)N2CC[C@@H](OC)[C@@H]2Cc2cccnc2)cc1 | 8.48% |
| Cn1cc(CN2CCC3(CC2)CCN(C(=O)c2cscn2)C3)cn1 | -2.45% |
| CCN1CC2(CC1=O)CN(Cc1ccncc1)CCN(C(=O)C(C)C)C2 (stereo not given) | -0.182% |
| Cc1cc(CN2CC[C@H]3[C@H]2CCN3CC(=O)N(C)C)oc1C | -5.6% |
| O=S(=O)(c1cccnc1)N1C[C@H]2CCC[C@@]2(COc2ccccn2)C1 | 7.05% |
| c1cc(CN2CCO[C@H]3[C@H](OCCN4CCCC4)CC[C@@H]32)ccn1 | -1.95% |
| O=C([C@@H]1CSCN1)N1CC2(CCNCC2)c2cc(Cl)ccc21 | 4.33% |
| COCCN1CCC2(CCN(Cc3ccc(OC)cc3)CC2)C1=O | 2.88% |
| CN(Cc1ccco1)[C@@H]1CN(CC2CCOCC2)C[C@@H]2CCCO[C@@H]21 | -71.1% |
| CCCN1CCC[C@]2(CCC(=O)N2Cc2ccncc2)[C@H]1CC | -1.16% |
| CCS(=O)(=O)N1CCN(Cc2cccnc2)c2nc(C)ccc2C1 | -70.3% |
| Cn1cnc2c(-c3ccccc3)nc(C3CCNCC3)cc21 | -109% |
| COCCCNC(=O)c1cc(-c2cnc(N3CCOCC3)nc2)cn1C | -69.8% |
| Cc1ccc(CN2CC[C@H]3C[C@H](C(=O)N4CCCO4)O[C@@H]3C2)o1 | 7.11% |
| CCN(C)c1ncnc2c1CCN(Cc1ccncc1)CC2 | -10.7% |
| Cc1cnn(CCC(=O)N2C[C@@H]3CC[C@H]2CN(CC(=O)N(C)C)C3)c1 | -10% |
